Experimental data published in PMC4627693 (Chemistry & biology, 2014).
Where a SMILES comes first, the peptide text is derived from it. The star is where a group is joined. Biotin = O=C1N[C@H]2[C@H](CS[C@H]2CCCCC(=O)*)N1; AEEA = NCCOCCOCC(=O)O

Tests used:
Format in all cases: binding
[1] = tested on: c-Src; settings: peptide 74 μM, 4 μM c-Src, 20 μM crosslinker 2; three hour time course; LC-MS
Method in brief: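 c-Src (4 μM) in PBS pH 8 incubated with acrylate crosslinker (20 μM; DMSO 0.025% final) and biotinylated cysteine-containing quasi-substrate peptide (74 μM) over 3 h. Samples quenched with NaBH4 in cold MeOH and analysed by ESI LC-MS on a C4 column with deconvolution. Crosslinked product expressed as % of total c-Src.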

[2] = tested on: recombinant c-Src; settings: crosslinker 2 (20 μM), HCT-15 lysate
Method in brief: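 HCT-15 lysate diluted in reaction buffer to 2 mg/mL (500 μL), with MgCl2 and 4 pmol recombinant c-Src added. Crosslinker (20 μM) added for 10 min at room temperature, then biotinylated Cys peptide (5–40 μM final) for 25 min. Urea lysis buffer added, then streptavidin-agarose capture for 1 h at room temperature with shaking. Beads washed in 4M urea and boiled in reducing Laemmli buffer. Anti-Src western blot read by infrared imaging, giving % of a total-c-Src standard. Duplicates; two experiments.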

[3] = tested on: c-Src-imine (c-Src-1 complex); test: Thiol reaction with Src-imine
Method in brief: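 c-Src (4 μM) pre-labelled 15 min with dialdehyde crosslinker (20 μM) in 25 mM HEPES pH 6.5, not quenched. Imine adduct then treated with 2-methylbenzylmercaptan (50 μM–1 mM) or Cys peptide (25–400 μM). Products analysed by ESI LC-MS with deconvolution. Duplicate points, representative of three experiments, error shown as SEM.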

[4] = biological target: c-Src-acrylamide (Gallus gallus, UniProt P00523); test: Thiol reaction with Src-acrylamide, LC-MS; settings: 4 μM c-Src-acrylamide (crosslinker 2), 25 minutes, room temperature
Method in brief: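 Recombinant c-Src (4 μM final) was pre-labelled with 20 μM crosslinker in PBS pH 8 (0.025% DMSO final) for 15 min without quench. It was then reacted with 2-methylbenzylmercaptan (50 μM-1 mM) or Cys-containing peptide (25-400 μM) to give a dose-response. Products were read by LC-ESI-MS (C4 column, deconvoluted spectra). Data are duplicate points (SEM), from three separate experiments.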

[5] = tested on: c-Src; settings: no adenine mimetic; 20 μM crosslinker, 4 μM c-Src, 25 mM HEPES pH 6.5; NaBH4 quench; LC-MS

Biotin-ZZRPRTSCF [Cys-Aktide] was tested, and the “crosslinked product formation over time course (in words)” value [1] was “reacted more slowly than Cys-Srctide, and did not reach completion”, the “c-Src captured at lowest peptide concentration (in words)” value ([2]; 5 μM peptide, 25 minutes) was “not captured at a detectable level” and the “percentage of c-Src recovered vs negative control” value ([2]; 40 μM peptide) was “significantly above the negative control”. For the same compound, the “yield of c-Src compared with Cys-Srctide” value ([2]; 25 minutes) was “less than that of Cys-Srctide”.
In the case of Biotin-ZZRRADDCDDDD [Cys-CK2tide], the “crosslinked product (percentage of total c-Src)” value [1] is reported as “less than 10%”.
`CC[C@H](C)[C@H](NC(=O)COCCOCCNC(=O)COCCOCCNC(=O)CCCC[C@@H]1SC[C@@H]2NC(=O)N[C@@H]21)C(=O)N[C@@H](CS)C(=O)NCC(=O)N[C@@H](CCC(=O)O)C(=O)N[C@@H](Cc1ccccc1)C(=O)N[C@@H](CCCNC(=N)N)C(=O)N[C@@H](CCCNC(=N)N)C(=O)N[C@@H](CCCNC(=N)N)C(N)=O` [Cys-Srctide] ({Biotin-AEEA-AEEA}-ICGEFRRR-NH2; C-terminus assumed) was tested, and the “overall yield of the reaction with dialdehyde crosslinker 1” value ([3]; dialdehyde-based crosslinker (earlier strategy), LC/MS) was “below the limit of detection”, the “crosslinked product formation with c-Src-1 complex” value ([3]; peptide concentrations exceeding 200 μM, 4 μM c-Src-imine, room temperature, LC-MS) was “no product formation was detected” and the “crosslinked product formation with Src-acrylamide adduct” value [4] was “significant crosslinked product”. The “crosslinked product formation over time course (in words)” value [1] was “proceed to completion” and the “c-Src captured at lowest peptide concentration” value ([2]; 5 μM peptide, 25 minutes) was “roughly 1%”.
With `Cc1ccccc1CS` [2-methylbenzylmercaptan, reference compound] the “product formation with c-Src-1 complex (Src-imine)” value ([3]; at high concentrations (50 μM-1 mM range), 4 μM c-Src-imine, 25 minutes, room temperature, LC-MS) was “significant product formation” and the “crosslinked product formation with Src-acrylamide adduct” value [4] was “much less efficient”.
With `O=Cc1ccsc1C=O` [thiophene dialdehyde] the “product (adduct) formed with c-Src” value [5] was “almost undetectable”.
